NS3 helicase inh = inhibitors of HCV NS3 helicase, primary screen, biochemical, Cy5 molecular beacon fluorescence; AID 1800, 2009; inhibition, % at 10.9 µM; NS3 helicase DNA unwinding; actives 0.56% (n = 290,000); Hepatitis C virus NS3 helicase;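 active means inhibition above the mean of all tested compounds plus 3 SD, set per campaign, cut at about 35% in these data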
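test system = hepatitis C virus NS3 helicase domain fragment enzyme | reagent = annealed dual-labelled DNA beacon duplex, ATP-started | times = 1 h at 25 °C | detection = Cy5 fluorescence, 0 and 60 min reads | read-out basis = percent inhibition from t60/t0 fluorescence ratio | control set = DMSO and thioflavine S | replication = one well per compound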
PP1 inh = PP1-alpha phosphatase inhibitors, primary screen, counter-screen for PP5 inhibitor project, biochemical, fluorescence, OMFP substrate, single point; Serine/threonine-protein phosphatase PP1-alpha catalytic subunit (Homo sapiens), P62136; purified PP1alpha; inhibition, % at 6.7 µM; actives 0.9% (n = 320,000); AID 2235, 2010;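 active means inhibition above the mean inhibition of all tested compounds plus 3 SD, computed separately for each screening campaign, cut at about 15% in these data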
Target sequence (P62136 whole entry, looked up): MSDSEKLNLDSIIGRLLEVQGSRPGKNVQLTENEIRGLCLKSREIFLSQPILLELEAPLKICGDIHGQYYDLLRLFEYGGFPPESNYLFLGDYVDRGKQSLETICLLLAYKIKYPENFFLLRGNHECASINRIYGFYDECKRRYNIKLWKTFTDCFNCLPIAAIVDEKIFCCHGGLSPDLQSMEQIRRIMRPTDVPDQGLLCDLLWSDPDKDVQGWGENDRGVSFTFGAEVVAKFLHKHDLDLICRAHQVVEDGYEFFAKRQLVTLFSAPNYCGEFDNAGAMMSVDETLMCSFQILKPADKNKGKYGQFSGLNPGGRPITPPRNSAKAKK
core dimer inh = inhibitors of HCV core protein dimerization, primary screen, biochemical, TR-FRET, high-throughput | TR-FRET GST/Flag-core106 dimerization, 1536-well | actives 0.33% (n = 300,000) | inhibition, % at 5 µM;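 active means inhibition above the mean of all tested compounds plus 3 SD, set per screening campaign, cut at about 45% in these data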
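Material: GST/Flag-tagged HCV core106 proteins. Incubation: 4 h, 22.5 °C incubation. Read-out basis: inhibition (%) from 671 over 617 nm ratio. Measured by: TR-FRET, excitation 340 nm, emission 617 and 671 nm.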
EBNA-1 inh = EBNA-1 DNA-binding inhibitors, primary screen, biochemical, fluorescence polarization. actives 0.34% (n = 300,000). inhibition, % at 14.8 µM; in the data active means inhibition above about 28%
ZTA counter = blocks Epstein-Barr virus ZTA, an EBNA-1 counter-screen. inhibition, % at 11 µM. P03206. AID 2234. ZTA-DNA binding, fluorescence polarization. actives 0.15% (n = 320,000); in the data active means inhibition above about 33%
Target sequence (P03206 whole entry, looked up): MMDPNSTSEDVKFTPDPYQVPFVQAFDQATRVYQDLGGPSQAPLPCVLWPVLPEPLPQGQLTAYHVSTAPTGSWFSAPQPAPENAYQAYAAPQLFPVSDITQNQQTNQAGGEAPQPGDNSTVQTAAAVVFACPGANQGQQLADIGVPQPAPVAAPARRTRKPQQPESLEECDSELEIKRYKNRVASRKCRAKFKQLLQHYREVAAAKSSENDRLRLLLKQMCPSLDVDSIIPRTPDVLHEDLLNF
PP1 confirm = PP1 phosphatase inhibitors, confirmation, biochemical, fluorescence, OMFP substrate, triplicate; shares compounds with PP1 inh; purified PP1alpha; inhibition, % at 6.7 µM; actives 52% (n = 1,900);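 active means mean PP1 inhibition above a set limit taken from the earlier primary screen, cut at about 15% in these data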
PP5 counter = PP5 phosphatase inhibition by PP1 hits, confirmation, counter-screen for PP1 inhibitor project, biochemical, fluorescence, triplicate; inhibition, % at 6.7 µM; shares compounds with PP1 inh; actives 4% (n = 1,900); purified PP5c, OMFP fluorescence; AID 2360, 2010;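 active means mean PP5 inhibition over triplicate wells above about 9.5% taken from the earlier PP1 screen, limit read from the data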
Hits are given with their value; . = inactive; / = no result shown. Compounds with a hit are over-represented: about 1.9% of the library has one in this group of screens.

SMILES	NS3 helicase inh	PP1 inh	core dimer inh	EBNA-1 inh	ZTA counter	PP1 confirm	PP5 counter
Cc1ccc(NC(=O)CN2C(=O)N/C(=C/c3ccccc3OCc3cccc(C(=O)O)c3)C2=O)cc1	.	52	.	.	.	33	.
CSCCC(NC(=O)COc1ccccc1)C(=O)OCC(=O)c1ccccc1 (stereo not given)	/	60	.	.	.	.	.
O=C(O)C(Cc1ccccc1)N1C(=O)/C(=C/c2cccc3ccccc23)SC1=S (stereo not given)	.	20.4	.	.	.	32.5	.
CCc1cc(=O)n2[nH]c(-c3ccccc3)c(-c3ccccc3)c2n1	.	22	.	.	.	21	.
Cn1c(O)c(/C=N/NC(=O)c2cc3ccccc3cc2O)c2ccccc21	.	22	.	.	.	16	.
Cc1ccccc1-n1nc(C(=O)O)cc1-c1ccccc1	.	36.2	.	.	.	33.2	.
O=C(c1ccc(-c2ccccc2Cl)o1)N1CCN(S(=O)(=O)c2cccs2)CC1	/	.	.	.	.	/	/
COc1ccc(S(=O)(=O)N2CCOCC2)cc1NC(=O)c1ccc2c(c1)OCCO2	.	.	.	.	.	/	/
COc1ccc(C(CNC(=O)C2CCN(S(=O)(=O)c3ccc(F)cc3)CC2)N(C)C)cc1 (stereo not given)	.	.	.	.	.	/	/
COc1cc2ccccc2cc1C(=O)Nc1ccc(C)cc1	.	.	.	.	.	/	/
O=C(CSC(=S)N1CCOCC1)Nc1ccc(S(=O)(=O)Nc2ncccn2)cc1	.	.	.	.	.	/	/
Cc1ccc(C)c(CN2C(=O)C3CCCN3c3ccc(S(=O)(=O)N4CCOCC4)cc32)c1 (stereo not given)	.	22	51	.	.	22	.
Cc1ccc(C)n1-c1ccc(-n2cnnn2)cc1	.	25	.	.	.	15	.
C=CCn1c(SCCCCCC)nc(O)cc1=O	.	.	.	.	.	/	/
COc1cc(Cl)ccc1OCc1cc(C(=O)N2C[C@]3(C)C[C@H]2CC(C)(C)C3)no1	.	.	.	.	.	/	/
CCOC(=O)C1=C(CSc2nc3ccccc3s2)NC(=O)NC1c1cc(C)ccc1C (stereo not given)	.	23	.	.	.	.	.
CC(C)c1ccc(C2CC(=O)c3cnc(N4CCc5ccccc5C4)nc3C2)cc1 (stereo not given)	.	.	.	.	.	/	/
COc1ccc(Cc2nnc(NC(=O)c3ccc(OC)c(OC)c3)s2)cc1	.	.	.	.	.	/	/
Cc1ccc(C)c(C(C)NC(=O)C2C3CCC(O3)C2C(=O)O)c1 (stereo not given)	.	80	.	.	.	33	43
CCOC(=O)N1CCC(c2cc(=O)n3[nH]cc(C(=O)OC)c3n2)CC1	.	.	.	.	.	/	/
COc1ccc(/C=C/C(=O)NC(=S)NNC(=O)c2cnccn2)cc1	.	.	.	.	.	/	/
CCOc1ncccc1C(=O)OCC(=O)Nc1ccc(-c2nc3ccc(C)cc3s2)cc1	.	19	.	.	.	29	.
CCOC(=O)c1[nH]c2ccccc2c1NC(=O)c1ccc(S(=O)(=O)N2CCCCC2)cc1	.	.	.	.	.	/	/
CC(C)(C)OC(=O)N1CCN(C(=O)c2[nH]cnc2C(=O)Nc2cccc(Cl)c2)CC1	/	.	/	/	.	/	/
CC(NS(=O)(=O)OCC(Cl)(Cl)Cl)c1ccc(C(C)(C)C)cc1 (stereo not given)	.	19	.	.	.	.	.
SMILES	NS3 helicase inh	PP1 inh	core dimer inh	EBNA-1 inh	ZTA counter	PP1 confirm	PP5 counter
N#C/C(=C\c1ccc(-c2cccc(C(F)(F)F)c2)o1)C(=O)Nn1cnnc1	.	.	.	.	.	/	/
COc1cccc(OC)c1C(=O)Nc1ccc(N2CCCC2)cc1	.	28	.	.	.	.	.
Cc1[nH]n2c(=O)cc(C(C)(C)C)nc2c1-c1ccccc1	.	24	.	.	.	18	.
CCCOc1ccc(C(C)=O)cc1CSc1nc(O)cc(=O)[nH]1	.	19	.	.	.	.	.
CCCCc1ccc(-c2nc(NC(=O)C3C4CCC(O4)C3C(=O)O)sc2C)cc1 (stereo not given)	.	75	.	.	.	35	40
CCc1nnc(NC(=O)CSc2nc3c(cc2C#N)CCC3)s1	.	.	.	.	.	/	/
[N-]=[N+]=NC[C@H](Cc1ccccc1)N1CCN(Cc2ccccc2)CCC1=O	.	.	.	.	.	/	/
C=CCn1c(SCC(=O)Nc2sccc2C#N)nc2sc(C)c(C)c2c1=O	.	27	.	.	.	31	.
Cc1cc(C)cc(NC(=S)N(Cc2ccc(Cl)cc2)Cc2ccc(C(=O)O)cc2)c1	.	.	.	.	.	/	/
COc1cc(NC(=O)C2C3CCC(O3)C2C(=O)O)cc(OC)c1 (stereo not given)	.	76	.	.	.	21	30
COc1ccc(NC(=O)NNC(=O)COc2ccc3cc(Br)ccc3c2)c(OC)c1	.	20	.	.	.	23	.
O=C(CSc1ncn(-c2ccccc2)n1)Nc1nc(-c2ccccc2)cs1	.	.	.	.	.	/	/
CCc1ccc(NC(=O)CN2CCCN(S(=O)(=O)c3ccc(F)cc3)CC2)cc1	.	.	.	.	.	/	/
CCNC(=O)c1ccccc1CCc1ccccc1	.	.	.	.	.	/	/
Cc1ccc(NC(=O)C2C3CCC(O3)C2C(=O)O)cc1C (stereo not given)	.	81	.	.	.	22	43
C#CCOCCOCCOCCNc1nc(N2CCN(C(=O)[C@H](CCCCN)n3cc([C@@H](N)CO)nn3)CC2)nc(N2CCN(C(=O)[C@H](Cc3cc4ccccc4[nH]3)n3cc([C@@H](N)CC(C)C)nn3)CC2)n1	.	.	.	.	.	/	/
Cc1ccccc1OCC(=O)Nc1ccccc1NC(=O)c1ccco1	.	.	.	.	.	/	/
CC(C)c1nnc(NC(=O)Cc2cccs2)s1	.	.	.	.	.	/	/
COc1ccc(C(CNC(=O)COc2ccccc2)N2CCCCC2)cc1 (stereo not given)	/	.	/	/	.	/	/
CCc1ccc2[nH]c(=O)c(CN(Cc3ccc4c(c3)OCO4)Cc3nnnn3C3CCCC3)cc2c1	.	21	.	.	.	.	.
CCCCCCN1C(=O)C(O)=C(C(C)=O)C1c1ccc(Cl)cc1 (stereo not given)	.	23	.	.	.	18	.

Bioassay records deposited in PubChem BioAssay by The Scripps Research Institute Molecular Screening Center.
